Published values gathered from unrelated publications.
Protocols differ between the studies behind these lines.
Target: Ephrin type-B receptor 1 (EPHB1, Homo sapiens, UniProt P54762)
Sequence (P54762 18-984, as in one of the studies): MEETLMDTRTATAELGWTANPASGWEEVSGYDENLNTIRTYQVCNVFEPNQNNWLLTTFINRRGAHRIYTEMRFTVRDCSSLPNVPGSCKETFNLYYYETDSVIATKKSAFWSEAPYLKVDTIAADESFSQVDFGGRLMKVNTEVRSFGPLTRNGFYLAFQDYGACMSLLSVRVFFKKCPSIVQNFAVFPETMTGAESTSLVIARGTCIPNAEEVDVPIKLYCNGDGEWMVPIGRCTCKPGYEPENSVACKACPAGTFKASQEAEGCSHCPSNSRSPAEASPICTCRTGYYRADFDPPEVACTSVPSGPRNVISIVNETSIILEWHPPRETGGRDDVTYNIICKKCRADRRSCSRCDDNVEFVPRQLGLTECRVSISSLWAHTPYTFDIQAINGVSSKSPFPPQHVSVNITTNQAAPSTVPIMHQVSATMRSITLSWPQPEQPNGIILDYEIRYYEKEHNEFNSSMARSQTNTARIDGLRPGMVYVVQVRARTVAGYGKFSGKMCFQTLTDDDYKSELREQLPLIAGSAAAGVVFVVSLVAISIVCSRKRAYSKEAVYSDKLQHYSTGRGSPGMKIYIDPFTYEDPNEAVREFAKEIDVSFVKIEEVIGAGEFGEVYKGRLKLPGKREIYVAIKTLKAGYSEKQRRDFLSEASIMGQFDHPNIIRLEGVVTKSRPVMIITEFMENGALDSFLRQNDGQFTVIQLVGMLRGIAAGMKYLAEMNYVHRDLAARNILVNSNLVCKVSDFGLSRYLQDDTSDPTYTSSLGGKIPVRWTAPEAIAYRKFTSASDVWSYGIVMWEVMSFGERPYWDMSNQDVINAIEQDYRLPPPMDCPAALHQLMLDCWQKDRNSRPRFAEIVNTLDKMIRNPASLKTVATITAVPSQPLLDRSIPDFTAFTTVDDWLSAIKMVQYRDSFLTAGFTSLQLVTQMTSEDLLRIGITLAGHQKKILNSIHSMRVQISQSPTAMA

The remaining activity of `CC(C)(C)c1cc(C=C(C#N)C#N)cc(Br)c1O` is reported as 114% (enzyme activity; inhibitor; 0.5 µM).
The remaining binding of `COc1ncccc1-c1cnn2ccc(N3CCN(C(=O)OC(C)C)CC3)nc12` is reported as 100% (binding; competition with immobilised ligand; 1 µM).
The inhibition of `Cn1cc(-c2cc(F)cc(N3CCn4c(cc5c4CCCC5)C3=O)c2CO)cc(Nc2ccc(N3CCN(C4COC4)CC3)cn2)c1=O` is reported as 6% (enzyme activity; inhibitor; 0.1 µM).
For `C#Cc1n[nH]c2c(-c3cn([C@@H](C)c4ccccc4)c(=O)[nH]c3=O)cc(F)cc12`, the inhibition was 1.9% (enzyme activity; inhibitor; 0.1 µM).
The remaining binding of `Cc1nn(C)cc1-c1nc2c(N3CCN(Cc4ccc(Cl)cc4)CC3)c(Cl)cnc2[nH]1` is reported as 100% (binding; competition with immobilised ligand; 1 µM).
`Cn1cncc1[C@](O)(COc1ccc(C#N)cc1-c1ccc(OC(F)(F)F)cc1)c1ccc(C#N)cc1` gave a remaining binding of 98% (cell-free assay; competition with immobilised ligand; 1 µM).
For `O=c1[nH]c2ccccc2n1C1CCN(Cc2ccc(-c3[nH]c4cc5ncnc5cc4nc3-c3ccccc3)cc2)CC1`, the remaining signal was 104% (cell-free assay; 0.5 µM).
`Cn1cc(-c2cccc(N3CCc4c(sc5c4CC(C)(C)C5)C3=O)c2CO)cc(Nc2ccncn2)c1=O` gave an inhibition of 4% (enzyme activity; inhibitor; 1 µM).
With `COc1cc(Nc2ncc(F)c(Nc3ccc4c(n3)NC(=O)C(C)(C)O4)n2)cc(OC)c1OC` the inhibition was 96% (binding; competition with immobilised ligand; 10 µM).
`Nc1ncc(-c2nc(N3CCOCC3)nc(N3CCOCC3)n2)c(C(F)F)n1` gave a remaining binding of 98% (cell-free assay; competition with immobilised ligand; 10 µM).
`N#CC1(c2ccccn2)CCN(Cc2cc(C(=O)O)c(=O)n3ccccc23)CC1` gave a remaining binding of 100% (cell-free assay; competition with immobilised ligand; 1 µM).
For `C#Cc1n[nH]c2c(-c3cn(C(C)c4ccccn4)c(=O)[nH]c3=O)cc(F)cc12` (stereo not drawn), the inhibition was 4.9% (enzyme activity; inhibitor; 1 µM).
